Data set [1] relates to Staphylococcus aureus. Briefly: Antibacterial activity against methicillin-resistant Staphylococcus aureus CBD-635 at 50 ug/mL. The class given is functional, organism-based. Summed up:
(§1)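 CLSI microbroth dilution in undiluted Müller–Hinton broth; peptides dissolved in DMSO and diluted in medium to 1% DMSO (v/v) final. Each agent tested at a fixed concentration against the ESKAPE clinical isolate. Controls: medium alone, inoculum without drug, and inoculum with methicillin, vancomycin, nisin, colistin or bacitracin. Run in triplicate.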

In data set [2] the test system is Staphylococcus aureus. Nature of the data set: Antibacterial activity against methicillin-resistant Staphylococcus aureus CBD-635 at 100 ug/mL. The data set is classed as functional, organism-based. Summed up: as §1
Data set [3] relates to Staphylococcus aureus. Nature of the data set: Antibacterial activity against methicillin-resistant Staphylococcus aureus CBD-635 at 35 ug/mL. The class given is functional, organism-based. Summed up: as §1
Data set [4] deals with Enterococcus faecium. Nature of the data set: Antibacterial activity against vancomycin-resistant Enterococcus faecium USF-1449 at 50 ug/mL. The data set is classed as functional, organism-based. Summed up: as §1
In data set [5] the test system is Acinetobacter baumannii. Nature of the data set: Antibacterial activity against Acinetobacter baumannii USF-1403 at 100 ug/mL. The class given is functional, organism-based. In short, it runs like this:
(§2)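 Broth microdilution per CLSI in undiluted Müller–Hinton broth. Compounds were dissolved in DMSO and diluted to a final 1% DMSO (v/v). Plates included medium-only and no-drug growth controls, plus methicillin, vancomycin, nisin, colistin and bacitracin. Triplicate runs.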

The test system of data set [6] is Enterococcus faecium. Briefly: Antibacterial activity against vancomycin-resistant Enterococcus faecium USF-1449 at 100 ug/mL. The class given is functional, organism-based. Summed up: as §1
Data set [7] has as its system Staphylococcus aureus. Nature of the data set: Antibacterial activity against methicillin-resistant Staphylococcus aureus CBD-635 at 25 ug/mL. The class given is functional, organism-based. In short, it runs like this:
as §1

The nature of data set [8]: Hemolytic activity in human erythrocytes at 320 uM after 1 hr. The class given is ADME, cell-based. Particulars: erythrocyte.
Data set [9] concerns Pseudomonas aeruginosa. Nature of the data set: Antibacterial activity against Pseudomonas aeruginosa PA14 assessed as inhibition of biofilm formation at 4.8 uM after 3 days by Styo-9/propidium iodide staining based confocal laser scanning microscopy. The class given is functional, organism-based.
The test system of data set [10] is Staphylococcus aureus. Nature of the data set: Antibacterial activity against methicillin-resistant Staphylococcus aureus SAP0017 clinical isolate assessed as inhibition of biofilm formation at 4.8 uM after 3 days by Styo-9/propidium iodide staining based confocal laser scanning microscopy. The data set is classed as functional, organism-based.
Data set [11] concerns Pseudomonas aeruginosa. Briefly: Antibacterial activity against Pseudomonas aeruginosa PA14 assessed as eradication of mature biofilm formation at 4.8 uM after 24 hrs by Styo-9/propidium iodide staining based confocal laser scanning microscopy. The class given is functional, organism-based.
Data set [12] has as its system Staphylococcus aureus. Briefly: Antibacterial activity against methicillin-resistant Staphylococcus aureus SAP0017 clinical isolate assessed as eradication of mature biofilm formation at 4.8 uM after 24 hrs by Styo-9/propidium iodide staining based confocal laser scanning microscopy. The class given is functional, organism-based.
The subject of data set [13] is Acinetobacter baumannii. Briefly: Antibacterial activity against Acinetobacter baumannii USF-1403 at 25 ug/mL. The data set is classed as functional, organism-based. In short, it runs like this: as §2
Data set [14] concerns Acinetobacter baumannii. Nature of the data set: Antibacterial activity against Acinetobacter baumannii USF-1403 at 35 ug/mL. The data set is classed as functional, organism-based. Summed up:
as §2

In data set [15] the test system is Acinetobacter baumannii. Nature of the data set: Antibacterial activity against Acinetobacter baumannii USF-1403 at 50 ug/mL. The data set is classed as functional, organism-based. Summed up: as §2
Data set [16] concerns Pseudomonas aeruginosa. Briefly: Ratio of MIC for Pseudomonas aeruginosa USF-1423 after 8 serial passages to MIC for Pseudomonas aeruginosa USF-1423 after 1st serial passage. The class given is functional. Summed up:
(§3)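 Serial passage: exponential-phase cultures in MHB at about 10^6 CFU/mL final, started at ½ MIC of agent, incubated overnight at 37°C. An aliquot was moved each step to a 2-fold higher concentration, for 8 passages. MIC was determined at each step by broth microdilution. Vancomycin and ciprofloxacin were comparators. Three independent experiments.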

The test system of data set [17] is Staphylococcus aureus. Nature of the data set: Ratio of MIC for methicillin-resistant Staphylococcus aureus CBD-635 after 8 serial passages to MIC for methicillin-resistant Staphylococcus aureus CBD-635 after 1st serial passage. The data set is classed as functional. In short, it runs like this:
as §3

For data set [18], the system named is Enterococcus faecium. Briefly: Antibacterial activity against vancomycin-resistant Enterococcus faecium USF-1449 at 35 ug/mL. The data set is classed as functional, organism-based. Summed up: as §1
The test system of data set [19] is Klebsiella pneumoniae. Nature of the data set: Antibacterial activity against carbapenem-resistant Klebsiella pneumoniae USF-1433 at 50 ug/mL. The data set is classed as functional, organism-based. Summed up: as §1
Data set [20] deals with Klebsiella pneumoniae. Briefly: Antibacterial activity against carbapenem-resistant Klebsiella pneumoniae USF-1433 at 100 ug/mL. The data set is classed as functional, organism-based. Summed up:
as §1

Molecules are shown by their SMILES. Calls of active or inactive are those of the source. No cut-off for these calls is given here.

Regarding `CC(C)C[C@@H]1NC(=O)[C@@H](CC(C)C)NC(=O)C(NC(=O)CCCCCCCCCCCNC(=N)N)CNC(=O)[C@@H](CCCNC(=N)N)NC(=O)[C@@H](CC(N)=O)NC(=O)[C@@H](Cc2ccccc2)NC1=O` (stereo partly drawn), the outcome in data set [1] and in [2] was Active.

In the case of `CC(C)C[C@@H]1NC(=O)[C@@H](CC(C)C)NC(=O)C(NC(=O)CCCCCCCCCCCNC(=N)N)CNC(=O)[C@@H](CCCCN)NC(=O)[C@@H](CC(N)=O)NC(=O)[C@@H](Cc2ccccc2)NC1=O` (stereo partly drawn), the outcome in data set [1], in data set [2] and in data set [3] was Active.

With `CC(C)[C@@H]1NC(=O)[C@@H](C(C)C)NC(=O)C(NC(=O)CCCCCCCCCCCNC(=N)N)CNC(=O)[C@@H](C)NC(=O)[C@@H](CC(N)=O)NC(=O)[C@@H]([C@@H](C)O)NC1=O` (stereo partly drawn), the outcome in data set [4], in data set [5], in [6], in data set [7] and in [2] was Active. Moreover, the Activity entry in [8] was “Non-toxic”. In addition, the inhibition result in [9] and in data set [10] was “Active” throughout. The inhibition result in data set [11] and in data set [12] was “inactive” in each case.

Take `CC[C@@H](C)[C@H]1NC(=O)[C@H](CC(C)C)NC(=O)[C@@H](CCCCN)NC(=O)C(NC(=O)CCCCCCCCCCCNC(=N)N)CNC(=O)[C@@H](CCCCN)NC(=O)[C@@H](CC(N)=O)NC1=O` (stereo partly drawn): the result in data set [4], in data set [13], in data set [5], in [6], in [14] and in data set [15] was Active.

With `O=C(O)c1cn(C2CC2)c2cc(N3CCNCC3)c(F)cc2c1=O` [CIPROFLOXACIN], the Ratio in [16] and in data set [17] was 64 each time.

On to `CC(C)C[C@@H]1NC(=O)[C@@H](CC(C)C)NC(=O)C(NC(=O)CCCCCCCCCCCNC(=N)N)CNC(=O)[C@@H](CCCNC(=N)N)NC(=O)[C@@H](CC(N)=O)NC(=O)[C@@H](CCCCN)NC1=O` (stereo partly drawn), for which the outcome in data set [4], in data set [13], in data set [18], in data set [1], in [5] and in data set [6] was Active. In addition, the result in data set [14], in data set [19], in [2], in data set [15], in data set [3] and in data set [20] was Active.

In the case of `CC[C@@H](C)[C@H]1NC(=O)[C@H](Cc2ccccc2)NC(=O)[C@@H](CC(C)C)NC(=O)C(NC(=O)CCCCCCCCCCCNC(=N)N)CNC(=O)[C@@H](CCCCN)NC(=O)[C@@H](CC(N)=O)NC1=O` (stereo partly drawn), the result in data set [1], in [2] and in data set [3] was Active.

The record behind these values is ChEMBL document CHEMBL3758153, “Identification of novel cyclic lipopeptides from a positional scanning combinatorial library with enhanced antibacterial and antibiofilm activities” (Eur J Med Chem, 2016).
